Compound activity: PubChem, several laboratories
MDM2 E3 inh: Mdm2 E3 ligase (human) inhibition; Q00987; cell-based MDM2 ubiquitination luciferase reporter, 2 h; 0 = plate control, 100 = twice control, blank-subtracted; signal enhancement, % at 5 µM; hit rate 0.11% among 210,000;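 active means signal enhancement of 30% or more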;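 further: luminescence tracks abundance of the self-degrading MDM2-luciferase fusion protein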
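Assay system: mammalian cells stably expressing self-ubiquitinating, self-degrading MDM2 E3–luciferase fusion. Quantity: 2000 cells in each well. Medium: DMEM culture medium. Compound dosing: single-point 5 µM. Timing: cell settling 4 h, compound treatment 2 h, both 37 °C. Technique: luciferase luminescence. Read-out basis: percent signal gain over controls, blank-subtracted. Benchmarks: plate controls and plate blanks.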
S1P3 antagonist: blocks the human S1P3 receptor | Q99500 | CHO S1P3 NFAT-BLA reporter, FRET fluorescence, antagonist mode | hit rate 0.27% among 170,000 | inhibition, % at 4.98 µM;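 active means inhibition above the plate cutoff, the mean inhibition of test wells on that plate plus 3 SD, cut at about 28% in these data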;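 further: cells challenged with S1P at its EC80 of 0.8 µM; blue over green emission ratio from cleaved BLA substrate after 4 h stimulation; 0% = S1P-stimulated wells and 100% = unstimulated DMSO-only wells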
Target sequence (Q99500 whole entry, looked up): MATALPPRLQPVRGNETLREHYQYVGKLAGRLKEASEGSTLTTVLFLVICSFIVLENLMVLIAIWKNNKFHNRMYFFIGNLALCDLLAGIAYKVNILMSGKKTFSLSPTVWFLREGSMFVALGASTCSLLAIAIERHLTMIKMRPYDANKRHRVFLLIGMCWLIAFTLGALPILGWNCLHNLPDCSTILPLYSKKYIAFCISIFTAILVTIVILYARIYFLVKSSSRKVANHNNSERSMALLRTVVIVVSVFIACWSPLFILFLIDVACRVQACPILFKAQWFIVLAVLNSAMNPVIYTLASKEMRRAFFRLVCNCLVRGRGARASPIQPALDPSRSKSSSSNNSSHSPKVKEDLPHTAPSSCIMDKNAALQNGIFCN
L major viab: inhibitors of Leishmania major promastigote growth. inhibition, % at 10 µM. hit rate 9% among 200,000. AID 1063. Leishmania major promastigotes, resazurin fluorescence viability; in the data active means inhibition above about 50%;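 further: promastigotes grown with compound for 44 hours at 28 °C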
S1P4 antagonist: blocks the human S1P4 receptor | inhibition, % at 4.98 µM | S1P4-expressing cells, antagonist mode, reporter read-out | O95977 | AID 1510 | hit rate 0.26% among 220,000; in the data active means inhibition above about 29%;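 further: 0% = wells stimulated with agonist and 100% = vehicle wells without agonist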
S1P4 agonist: agonists of human S1P4 receptor; O95977; hit rate 0.35% among 220,000; S1P4-expressing cell line, agonist reporter assay; activation, % at 4.98 µM; AID 1509; in the data active means activation above about 11%;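 further: 0% = DMSO vehicle and 100% = reference agonist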
The depositor's hits bear a star; / = no result given. This is one part of a sample in which hits are shown more often than they occur.

SMILES	MDM2 E3 inh	S1P3 antagonist	L major viab	S1P4 antagonist	S1P4 agonist
O=C(CSc1nnc(CNC(=O)C23CC4CC(CC(C4)C2)C3)n1-c1ccccc1)Nc1ccccc1	-6.4	-12.6	-5.7	-17.8	0.8
CC(C)OP(=O)(OC(C)C)C(Nc1ccccc1)c1ccccc1C(F)(F)F (configuration not stated)	-17.9	4.5	94.5*	-10.6	-1.2
CC(OC(=O)c1ccc(-c2ccc([N+](=O)[O-])cc2)o1)C(=O)NC(N)=O (configuration not stated)	/	-8.7	/	-11.8	0.6
CC(C)C(C)(C#N)NC(=O)CSc1nnc(-c2ccccc2)o1 (configuration not stated)	-9.5	/	-7.9	0.6	-4.7
COc1ccc(CNC(=O)CN(c2ccccc2)S(=O)(=O)c2ccccc2[N+](=O)[O-])cc1	7.6	-21.0	0.2	-17.0	1.3
COC(=O)C/C=N/N=C1/NC(=O)/C(=C/C(=O)O)S1	-14.7	14.3	/	-8.2	1.8
COC(CN(C)C(C(=O)NC1CCCCC1)c1ccccc1)OC (configuration not stated)	-11.0	-18.4	-6.3	14.4	0.4
CCOC(=O)c1ccc(NC(=O)CN2C(=O)CSCC2=O)cc1	-14.8	-9.3	30.1	0.7	4.0
CCOC(=O)c1noc(C)c1C(=O)Nc1nc(C)cc(C)n1	-4.9	6.7	-5.0	-15.9	0.9
CCOC(=O)c1cc2c(ccn2C)n1CC(=O)N1CCC(Cc2ccccc2)CC1	-17.6	-10.6	94.9*	-2.6	0.6
CN1CCN(Cc2ccc(-c3ccc(Cl)cc3)o2)CC1	-6.1	9.0	93.7*	-1.4	2.2
O=c1c2c(nc3c(-c4ccccc4)c[nH]n13)CCCC2	-9.9	/	73.7*	10.0	4.1
Nc1[nH]n2c(=O)c3c(nc2c1N=Nc1ccc(Cl)cc1)CCCC3	-10.7	/	79.0*	-5.4	-0.9
C/C(=N\NC(=O)CN(c1ccccc1)S(=O)(=O)c1ccccc1[N+](=O)[O-])C(C)(C)C	-9.8	-9.0	89.8*	-8.4	-1.7
Cc1c(C(=O)Nc2ccc(Cc3ccncc3)cc2)cccc1[N+](=O)[O-]	-8.3	1.6	96.0*	-25.8	1.3
O=Nc1c(O)n(Cc2ccccc2)c2ccccc12	-11.5	-0.4	/	-4.7	1.9
Cc1nnsc1C(=O)NC1CCCCC1	-2.1	/	-7.6	-28.4	-0.7
CC(=O)n1cc([C@H]2C=C(C(=O)N3CCN(Cc4ccc5c(c4)OCO5)CC3)O[C@@H](OCc3ccc(CO)cc3)C2)c2ccccc21	/	-16.9	76.2*	4.8	-2.1
Cc1ccc(Cn2ncc3c(N4CCN(Cc5ccc(Cl)cc5)CC4)ncnc32)cc1	-12.5	/	68.9*	-9.3	0.9
CC(=O)Nc1ccc(N(CC(O)Cn2c3ccccc3c3ccccc32)S(=O)(=O)c2ccc(C)cc2)cc1 (configuration not stated)	1.3	8.4	61.8*	13.9	0.1
CC(C)(CNC(=O)COc1ccccc1Cc1ccccc1)N1CCOCC1	-4.2	-15.8	10.3	-7.6	1.4
Cn1c(=NC(=O)C(C)(C)C)sc2cccc(F)c21	-5.5	16.5	/	-2.7	1.1
Cc1ccccc1N(CC(=O)N/N=C/c1ccc(F)cc1)C(=O)c1ccccc1	-20.5	/	99.2*	12.9	-0.1
CS/C(=N\NC(N)=O)c1ccccc1	-13.2	-4.2	47.7	3.3	0.9
COc1cccc(/C=N/NC(=O)CSc2ccccc2C)c1OC	-15.8	-1.4	-6.8	2.4	1.6
SMILES	MDM2 E3 inh	S1P3 antagonist	L major viab	S1P4 antagonist	S1P4 agonist
COc1ccc(C2=NN(CC(=O)Nc3cc(C)ccc3C)C(=O)CC2)cc1	11.7	4.6	/	-7.8	0.2
O=C1c2[nH]nc(-c3ccccc3O)c2C(c2cccc(Cl)c2)N1Cc1ccco1 (configuration not stated)	-32.8	15.5	79.0*	1.1	-2.3
CCOc1cc2nc(-c3ccc(OC)c(OC)c3)nc(NCCCN3CCOCC3)c2cc1OC	-7.0	/	53.5*	-19.6	1.6
Cc1ccc(SCc2nc(N)nc(Nc3ccccc3C)n2)cc1C	-12.5	5.3	10.8	-12.5	4.2
C/C=C(\C)C(=O)NNC(=O)c1sc(-c2ccccc2)nc1C	-4.1	5.1	/	-2.9	0.8
COc1cc(Nc2ccccc2Cl)c([N+](=O)[O-])nc1[N+](=O)[O-]	4.1	/	83.5*	-21.9	0.6
CN(Cc1cccnc1)Cc1cn(Cc2ccccc2)nc1-c1ccc2c(c1)OCO2	-9.8	-9.8	1.8	-14.2	-0.3
COc1ccc(CCNC(=O)CCC(=O)Nc2nnc(C(C)C)s2)cc1OC	-1.5	13.2	60.3*	-13.5	0.7
COC(=O)CN1C(=S)N(c2ccc(OC)cc2)C(=O)/C1=C/c1cccs1	-5.1	0.9	69.0*	-18.5	0.8
CC(=O)N(/N=C/c1ccc([N+](=O)[O-])o1)c1nc2ccccc2c(=O)n1-c1ccccc1	9.1	14.2	/	-12.7	-1.4
O=C(/C=C/c1ccccc1)Nc1nnc(-c2ccco2)o1	-13.2	-16.5	65.1*	10.6	-0.9
Cc1nc2ccccc2n1C(=O)N(C)C	-2.2	-9.5	-6.7	-13.7	0.3
O=C(Nc1cccc(Cl)c1)N1CCCC1	-11.2	/	99.7*	2.9	-0.4
N#Cc1c(N)nc2c(c1-c1cccc(O)c1)CCCCCC2	146.7*	17.1	21.3	-6.6	0.9
O=C(NC(=S)NNC(=O)c1cnccn1)c1ccc(F)cc1	-10.1	2.3	100.4*	2.5	2.7
O=C(CCNc1ccc(Cc2ccncc2)cc1)c1ccc([N+](=O)[O-])cc1	-12.1	3.2	100.7*	-3.2	1.2
C=CCSC1=N/C(=C\c2cc(OCC)c(OC(C)=O)c([N+](=O)[O-])c2)C(=O)S1	-3.1	-16.4	-1.1	-16.6	1.4
NC1=C(O)C(=O)C(c2ccccc2)O1 (configuration not stated)	-8.4	-5.0	/	10.6	-0.3
Cc1cccc(-n2c(CNC(=O)c3ccc(S(=O)(=O)N(C)C)cc3)nnc2SCC(=O)Nc2ccc(F)cc2)c1	11.9	5.0	-8.4	-6.4	-0.4
CC1(CC(=O)Nc2ccccc2)NC(=S)N(c2ccccc2)N1 (configuration not stated)	-23.4	0.1	-4.6	-9.8	0.1
Nc1ncnc2c1ncn2C1OC(CO)C(O)C1N (configuration not stated)	-14.4	1.5	/	-3.6	1.0
CCOC(=O)CCCCNCc1ccccc1	-18.0	-27.8	-7.5	-2.1	0.3
COc1ccc(S(=O)(=O)N2CCCCCC2)cc1NC(=O)c1c2c(nc3ccccc13)CCN(Cc1ccccc1)C2	5.1	-0.2	53.5*	-10.3	-0.4
COc1ccc(C(=O)NC(=S)NC(C)(C)C)cc1Br	-7.2	/	-2.2	-11.7	-0.2
O=C(CN1CCC(O)(c2ccc3c(c2)OCO3)CC1)OC1CCCCC1	-18.9	4.2	96.9*	-5.2	-2.7
CCN(Cc1cc(=O)n2ccsc2n1)Cc1nc2ccccc2c(=O)[nH]1	-9.2	-8.7	-4.0	-3.4	-0.9
COc1ccc(OC)c(S(=O)(=O)N(C)CC(=O)Nc2ccccc2OC)c1	-9.1	-5.3	0.1	-7.9	1.5
Cc1cc(C)cc(NC(=O)COc2ccc3c(C)c(Cc4ccccc4)c(=O)oc3c2)c1	-8.4	-5.5	93.9*	-7.4	1.3
COC(=O)c1c(NC(=O)CSc2nc3nc(C)cc(C)n3n2)sc(C)c1C	3.4	-7.3	52.1*	-18.7	0.4
